In ChEMBL document CHEMBL4825779, “Sulfur Analogues of Tyrosine in the Development of Triazene Hybrid Compounds: A New Strategy against Melanoma” (ACS Med Chem Lett, 2021):

T1: Tyrosinase (Agaricus bisporus, UniProt O42713)
T1 sequence (O42713 whole entry): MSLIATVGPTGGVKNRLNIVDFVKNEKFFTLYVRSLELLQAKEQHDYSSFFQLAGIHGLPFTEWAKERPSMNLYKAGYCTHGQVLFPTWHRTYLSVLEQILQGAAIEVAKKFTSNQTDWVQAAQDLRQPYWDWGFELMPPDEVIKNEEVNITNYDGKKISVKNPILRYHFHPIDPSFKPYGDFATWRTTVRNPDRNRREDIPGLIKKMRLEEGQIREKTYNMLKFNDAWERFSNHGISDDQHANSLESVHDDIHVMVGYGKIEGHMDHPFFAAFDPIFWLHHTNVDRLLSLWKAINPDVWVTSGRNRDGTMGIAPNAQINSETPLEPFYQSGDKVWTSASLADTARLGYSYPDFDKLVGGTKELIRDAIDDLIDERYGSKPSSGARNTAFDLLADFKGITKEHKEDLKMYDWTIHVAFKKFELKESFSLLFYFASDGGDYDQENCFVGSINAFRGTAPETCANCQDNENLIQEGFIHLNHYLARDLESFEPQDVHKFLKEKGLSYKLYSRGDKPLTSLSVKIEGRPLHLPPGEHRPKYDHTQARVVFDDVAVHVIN


Columns and labels:
[1] = 1-Octanol/phosphate buffer apparent partition coefficient, logP of the compound measured after 30 mins by HPLC analysis; type: physicochemical
Tyrosinase [2] = biological target: T1, Tyrosinase; test: Substrate activity at mushroom tyrosinase assessed as half-life of the compound by HPLC analysis; type: ADME
Summary of the method: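 Incubated with mushroom tyrosinase at 100 units/mL. Reaction followed by HPLC to derive substrate half-life (min).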

HaCaT = test: Cytotoxicity against human HaCaT cells assessed as reduction in cell viability incubated for 72 hrs by MTS assay; type: cell-based
Summary of the method: (§1)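 Cell lines: MNT-1 and A375 (human melanoma), B16F10 (murine melanoma) and HaCaT (human keratinocytes). Compounds incubated with cells for 72 h; IC50 reported in μM.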

[3] = Selectivity index, ratio of IC50 for human HaCaT cells to IC50 for mouse B16-F10 cells by MTS assay; type: toxicity; conditions: HaCaT cells and B16-F10 cells, read-out: Ratio IC50
Summary of the method: (§2)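 Human HaCaT keratinocytes and the melanoma line (human A375 or murine B16F10) were each incubated with compound for 72 h, and IC50 was determined in each line. Selectivity index is HaCaT IC50 divided by melanoma-line IC50.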

B16-F10 = test: Cytotoxicity against mouse B16-F10 cells assessed as reduction in cell viability incubated for 72 hrs by MTS assay; type: functional, cell-based; conditions: B16-F10, 72 h; summary of the method: as §1
[4] = Half life in 80% human plasma by HPLC analysis; type: ADME, cell-free
Summary of the method: (§3)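 Stability run at 37 °C in PBS pH 7.4 or 80% human plasma. HPLC followed loss of parent and appearance of hydrolysis products over at least 3 half-lives. Decay fitted pseudo-first-order: kobs taken as the slope of ln(concentration) vs time, and t1/2 calculated from kobs.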

[5] = Selectivity index, ratio of IC50 for human HaCaT cells to IC50 for human MNT-1 cells by MTS assay
[6] = Cytotoxicity against human MNT-1 cells assessed as reduction in cell viability incubated for 72 hrs by MTS assay; type: functional, cell-based; conditions: MNT-1, 72 h; summary of the method: as §1
[7] = Selectivity index, ratio of IC50 for human HaCaT cells to IC50 for human cells by MTS assay
[8] = Hepatotoxicity in rat liver microsomes assessed as GSH depletion measured after 180 mins by Ellman's method; type: toxicity, Microsome; conditions: 3 h
[9] = Drug metabolism in rat liver microsomes assessed as CYP450-mediated o-quinone formation measured after 3 hrs by HPLC analysis; type: ADME, Microsome
[10] = Half life of the compound in PBS buffer at pH 7.4 by HPLC analysis; type: physicochemical; summary of the method: as §3
Tyrosinase [11] = biological target: T1, Tyrosinase; test: Drug metabolism assessed as mushroom tyrosinase-mediated drug oxidation by measuring dihydroxylated metabolite formation with m/z 408 by mass spectrometry; type: ADME
[12] = Selectivity index, ratio of IC50 for human HaCaT cells to IC50 for human A-375 cells by MTS assay; summary of the method: as §2
Tyrosinase [13] = biological target: T1, Tyrosinase; test: Drug metabolism assessed as mushroom tyrosinase-mediated drug oxidation by measuring dihydroxylated metabolite formation with m/z 410 by mass spectrometry; type: ADME
A-375 = test: Cytotoxicity against human A-375 cells assessed as reduction in cell viability incubated for 72 hrs by MTS assay; type: functional, cell-based; conditions: A-375, 72 h; summary of the method: as §1
[14] = Toxicity in BALB/c mouse assessed as liver tissue index at 12 mg/kg, iv administered 3 times for 1 week and measured at 2 days post-last injection (reference value: 22 +/-1); type: organism-based; conditions: in vivo, 216 h, time 9 day
[15] = Toxicity in BALB/c mouse assessed as heart tissue index at 12 mg/kg, iv administered 3 times for 1 week and measured at 2 days post-last injection (reference value: 7 +/-1); type: organism-based; conditions: in vivo, 216 h, time 9 day
[16] = Toxicity in BALB/c mouse assessed as kidney tissue index at 12 mg/kg, iv administered 3 times for 1 week and measured at 2 days post-last injection (reference value: 13 +/-1); type: organism-based; conditions: in vivo, 216 h, time 9 day
[17] = Toxicity in BALB/c mouse assessed as lung tissue index at 12 mg/kg, iv administered 3 times for 1 week and measured at 2 days post-last injection (reference value: 8 +/-1); type: organism-based; conditions: in vivo, 216 h, time 9 day
[18] = Toxicity in BALB/c mouse assessed as spleen tissue index at 12 mg/kg, iv administered 3 times for 1 week and measured at 2 days post-last injection (reference value: 6 +/-1); type: organism-based; conditions: in vivo, 216 h, time 9 day
[19] = Haemolytic activity against human erythrocytes at 0.2 to 400 uM after 1 hr; type: ADME, cell-based, Erythrocyte; conditions: dose 0.2-400 µM, read-out: Activity
Summary of the method: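 Human red blood cells exposed to compound at 0.2 to 400 μM for 1 h at 37 °C. Read-out: percentage hemolysis.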

[20] = Hepatotoxicity in BALB/c mouse assessed as gamma-GT level in plasma at 12 mg/kg, iv administered 3 times for 1 week and measured at 2 days post-last injection (reference value: 47 +/-9 U/L); type: toxicity, organism-based; conditions: in vivo, 216 h, time 9 day
Summary of the method: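 BALB/c mice dosed intravenously at 12 mg/kg, 3 times per week for 1 week. Vehicle: PBS plus Cremophor (5% p/v); controls received vehicle only. Behaviour checked daily. Animals killed 2 days after the last injection; blood collected for γ-GT, and organs weighed for tissue index.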

Tyrosinase [21] = biological target: T1, Tyrosinase; test: Drug metabolism assessed as mushroom tyrosinase-mediated drug oxidation by measuring compound 18c formation measured after 0.5 to 4 mins by HPLC analysis; type: ADME; conditions: time 0.5-4 min
Tyrosinase [22] = biological target: T1, Tyrosinase; test: Drug metabolism assessed as mushroom tyrosinase-mediated drug oxidation by measuring 3-(4-cyanophenyl)-N-(2-(3,4-dioxocyclohexa-1,5-dienylthio)ethyl)-1-methyltriaz-2-ene-1-carboxamide formation measured after 2 hrs by HPLC analysis; type: ADME
Tyrosinase [23] = biological target: T1, Tyrosinase; test: Drug metabolism assessed as mushroom tyrosinase-mediated drug oxidation by measuring dihydroxylated metabolite formation with m/z 344 by mass spectrometry; type: ADME
[24] = substrate: Cc1ccc(/N=N/N(C)C(=O)NCCSc2ccc(O)cc2)cc1; test: (§4) Substrate activity at mushroom tyrosinase assessed as Km by Michaelis-Menten based analysis; type: ADME, Agaricus bisporus
[25] = substrate: CCOC(=O)c1ccc(/N=N/N(C)C(=O)NCCSc2ccc(O)cc2)cc1; test: as §4; type: ADME, Agaricus bisporus
[26] = substrate: CN(/N=N/c1ccc(C#N)cc1)C(=O)NCCSc1ccc(O)cc1; test: as §4; type: ADME, Agaricus bisporus

Row | half-life (Tyrosinase [2]) | half-life [4] | half-life [10] | Molecule | IC50 (HaCaT) | selectivity ratio [3] | IC50 (B16-F10) | Ratio IC50 [5] | IC50 [6] | Ratio IC50 [12] | IC50 (A-375) | further results
1 | 0.5 min | 6280 min | > 10 days | CN(/N=N/c1ccc(Br)cc1)C(=O)NCCSc1ccc(O)cc1 | > 150 µM | 2 | > 75 µM | 2 | > 75 µM | – | – | logD at 0.5 h [1]: 3.95; Ratio IC50 [7]: 2; Activity [8]: Non-Toxic; Drug metabolism [9]: Metabolite_Notdetected
2 | – | – | – | CN/N=N/c1ccc(Br)cc1 | > 60 µM | – | > 60 µM | – | > 60 µM | – | – | –
3 | 2.1 min | 498 min | 4.4 days | CN(/N=N/c1ccc(Br)cc1)C(=O)CCSc1ccc(O)cc1 | – | 2 | > 75 µM | 2 | > 75 µM | 2 | 55 µM | Drug metabolism (Tyrosinase [11]): Metabolite_Detected; Drug metabolism (Tyrosinase [13]): Metabolite_Detected
4 | 3.7 min | 1830 min | > 10 days | CCOC(=O)c1ccc(/N=N/N(C)C(=O)NCCSc2ccc(O)cc2)cc1 | > 100 µM | 2 | 51 µM | 2 | 49.4 µM | – | 43.8 µM | logD at 0.5 h [1]: 4.08; Activity_index [14]: 22; Activity_index [15]: 7; Activity_index [16]: 13; Activity_index [17]: 8; Activity_index [18]: 6; hemolysis at 1 h, up to 400 µM [19]: < 1%; Ratio IC50 [7]: 2; Activity [20]: 57 U/L
5 | – | 179 min | 3.6 days | CN(/N=N/c1ccc(C#N)cc1)C(=O)CCSc1ccc(O)cc1 | – | 2 | > 75 µM | 2 | > 75 µM | 2 | > 75 µM | –
6 | 0.5 min | 4440 min | > 10 days | CN(/N=N/c1ccc(C#N)cc1)C(=O)NCCSc1ccc(O)cc1 | > 150 µM | 2 | > 75 µM | 2 | > 75 µM | – | – | logD at 0.5 h [1]: 3.49; Drug metabolism (Tyrosinase [21]): Metabolite_Detected; Ratio IC50 [7]: 2; Drug metabolism (Tyrosinase [22]): Metabolite_Notdetected
7 | – | – | – | CCOC(=O)c1ccc(/N=N/NC)cc1 | > 60 µM | – | > 60 µM | – | > 60 µM | – | – | –
8 | 1 min | 3700 min | > 10 days | CC(=O)c1ccc(/N=N/N(C)C(=O)NCCSc2ccc(O)cc2)cc1 | > 150 µM | 2 | > 75 µM | 2 | > 75 µM | – | – | logD at 0.5 h [1]: 3.44; Ratio IC50 [7]: 2
9 | – | 294 min | 5.8 days | CC(=O)c1ccc(/N=N/N(C)C(=O)CCSc2ccc(O)cc2)cc1 | – | 2 | > 75 µM | 2 | > 75 µM | 2 | > 75 µM | –
10 | 2.3 min | 522 min | 4.2 days | Cc1ccc(/N=N/N(C)C(=O)CCSc2ccc(O)cc2)cc1 | 45.8 µM | 2 | > 75 µM | 2 | – | <1 | 47 µM | Drug metabolism (Tyrosinase [23]): Metabolite_Detected
11 | – | – | – | Cn1nnc2c(C(N)=O)ncn2c1=O [TEMOZOLOMIDE] | > 75 µM | – | > 75 µM | – | > 75 µM | – | > 75 µM | –
12 | – | – | – | CN=NNc1ccc(C#N)cc1 | > 60 µM | – | > 60 µM | – | > 60 µM | – | – | –
13 | – | – | – | CN=NNc1ccc(C(C)=O)cc1 | > 130 µM | – | > 75 µM | – | > 75 µM | – | – | –
14 | – | – | – | NCCSc1ccc(O)cc1 | > 125 µM | – | > 75 µM | >=3 | 42.8 µM | – | – | –
15 | 1.9 min | 5310 min | > 10 days | Cc1ccc(/N=N/N(C)C(=O)NCCSc2ccc(O)cc2)cc1 | > 130 µM | 2 | 78.3 µM | 2 | 74.1 µM | – | – | logD at 0.5 h [1]: 4.21; Ratio IC50 [7]: 2
16 | – | – | – | CN(/N=N/c1ccc(Cl)cc1)C(=O)CCSc1ccc(O)cc1 | > 75 µM | 2 | > 75 µM | 2 | – | 2 | > 75 µM | –
17 | – | 394 min | 5.4 days | CCOC(=O)c1ccc(/N=N/N(C)C(=O)CCSc2ccc(O)cc2)cc1 | – | 2 | > 75 µM | 2 | > 75 µM | 2 | 61 µM | –
18 | – | – | – | Tyrosinase (Agaricus bisporus) (protein) MSLIATVGPTGGVKNRLNIVDFVKNEKFFTLYVRSLELLQAKEQHDYSSFFQLAGIHGLPFTEWAKERPSMNLYKAGYCTHGQVLFPTWHRTYLSVLEQILQGAAIEVAKKFTSNQTDWVQAAQDLRQPYWDWGFELMPPDEVIKNEEVNITNYDGKKISVKNPILRYHFHPIDPSFKPYGDFATWRTTVRNPDRNRREDIPGLIKKMRLEEGQIREKTYNMLKFNDAWERFSNHGISDDQHANSLESVHDDIHVMVGYGKIEGHMDHPFFAAFDPIFWLHHTNVDRLLSLWKAINPDVWVTSGRNRDGTMGIAPNAQINSETPLEPFYQSGDKVWTSASLADTARLGYSYPDFDKLVGGTKELIRDAIDDLIDERYGSKPSSGARNTAFDLLADFKGITKEHKEDLKMYDWTIHVAFKKFELKESFSLLFYFASDGGDYDQENCFVGSINAFRGTAPETCANCQDNENLIQEGFIHLNHYLARDLESFEPQDVHKFLKEKGLSYKLYSRGDKPLTSLSVKIEGRPLHLPPGEHRPKYDHTQARVVFDDVAVHVIN | – | – | – | – | – | – | – | Km [24]: 64 µM; Km [25]: 64 µM; Km [26]: 64 µM
